Source: ChEMBL document CHEMBL4765345, “Design, synthesis, and biological evaluation of dual targeting inhibitors of histone deacetylase 6/8 and bromodomain BRPF1” (Eur J Med Chem, 2020)

Tests used:
[1] = target: Histone deacetylase 1 (Homo sapiens, UniProt Q13547); test: Inhibition of recombinant human HDAC1 at 10 uM using Z-(Ac)Lys-AMC as substrate after 90 mins by fluorescence based micro plate assay
In short: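 Recombinant human HDAC1 or HDAC6 incubated 90 min at 37 °C with 10.5 μM ZMAL (Z-(Ac)Lys-AMC) and increasing inhibitor concentrations, using a homogeneous fluorescence assay. Fluorescence read at Ex 390/Em 460 nm.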

[2] = target: T1, Histone deacetylase 8 (Homo sapiens, UniProt Q9BY41); test: Inhibition of human recombinant HDAC8 using H2N-Arg-His-Lys(Ac)-Lys(Ac)-AMC as substrate after 90 mins by fluorescence based micro plate assay
T1 sequence (Q9BY41 whole entry): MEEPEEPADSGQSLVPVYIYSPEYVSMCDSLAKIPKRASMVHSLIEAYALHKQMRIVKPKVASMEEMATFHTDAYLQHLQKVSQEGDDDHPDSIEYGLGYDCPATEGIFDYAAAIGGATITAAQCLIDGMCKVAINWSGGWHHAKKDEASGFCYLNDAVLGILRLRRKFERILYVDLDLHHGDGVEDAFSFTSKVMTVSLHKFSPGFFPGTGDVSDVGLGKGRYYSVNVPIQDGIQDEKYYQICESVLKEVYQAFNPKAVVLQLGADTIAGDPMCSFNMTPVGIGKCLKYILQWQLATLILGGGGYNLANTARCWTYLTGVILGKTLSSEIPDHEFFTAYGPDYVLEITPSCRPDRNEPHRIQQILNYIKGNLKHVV

[3] = test system: HEK293; test: Cytotoxicity against human HEK293 assessed as reduction in cell viability incubated for 24 hrs by AlamarBlue assay; assay type: cell-based; conditions: hek293, 24 h
In short: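 HEK293 cells were grown at 37 °C under 5% CO2 in DMEM with 10% FCS and 5 mM glutamine and seeded at 1.5 x 10³ cells per well. Compound at 50 μM was added at once. After 24 h AlamarBlue was added for another 21 h, and fluorescence was read at Ex 560/Em 590 nm. Triplicates over three independent experiments.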

[4] = test system: THP-1; test: Antiproliferative activity against human THP-1 assessed as reduction in cell growth at 100 uM by CellTiter-non radioactive cell proliferation assay; assay type: functional
[5] = test system: THP-1; test: Antiproliferative activity against human THP-1 assessed as reduction in cell growth at 20 uM by CellTiter-non radioactive cell proliferation assay; assay type: functional
[6] = test system: THP-1; test: Antiproliferative activity against human THP-1 assessed as reduction in cell growth at 4 uM by CellTiter-non radioactive cell proliferation assay; assay type: functional
[7] = test system: HL-60; test: Antiproliferative activity against human HL60 assessed as reduction in cell growth at 20 uM by CellTiter-non radioactive cell proliferation assay; assay type: functional

Sequence of Histone deacetylase 1 (Q13547 whole entry): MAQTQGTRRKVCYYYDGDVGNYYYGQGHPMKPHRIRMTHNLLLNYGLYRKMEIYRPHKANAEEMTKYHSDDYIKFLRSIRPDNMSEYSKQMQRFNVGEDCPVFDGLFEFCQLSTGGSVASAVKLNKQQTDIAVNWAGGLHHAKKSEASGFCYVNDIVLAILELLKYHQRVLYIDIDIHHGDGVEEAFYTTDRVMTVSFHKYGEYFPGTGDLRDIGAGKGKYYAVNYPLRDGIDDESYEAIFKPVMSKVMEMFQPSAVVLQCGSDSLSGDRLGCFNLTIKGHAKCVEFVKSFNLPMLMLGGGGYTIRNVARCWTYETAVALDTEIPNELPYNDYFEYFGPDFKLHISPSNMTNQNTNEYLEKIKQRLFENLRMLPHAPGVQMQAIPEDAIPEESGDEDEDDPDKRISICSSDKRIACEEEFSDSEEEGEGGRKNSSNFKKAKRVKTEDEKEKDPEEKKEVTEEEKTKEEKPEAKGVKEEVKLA

- inhibition [1]: 38%
- IC50 [2]: 443 nM
SMILES: COc1ccc(C(=O)NO)cc1S(=O)(=O)Nc1ccc2c(c1)cc(C)c(=O)n2C
- Activity [3]: Non-Toxic
- inhibition at 100 µM [4]: 43%
- inhibition at 20 µM [5]: 32%
- inhibition at 4 µM [6]: 0%
- inhibition at 20 µM [7]: 10%
